The text below walks through data of ChEMBL document CHEMBL1138525 (J Med Chem, 2009).

The target in assay [1] is P2Y purinoceptor 2 (Homo sapiens, UniProt P41231, C278S). In words: Antagonist activity at N-terminal HA epitope-tagged human P2Y2 receptor C278S mutant expressed in human 1321N1 cells assessed as inhibition of UTP-induced calcium mobilization. The assay is classed as functional, cell-based. An outline of the steps:
(§1)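 1321N1 cells expressing wild-type or mutant receptor were dye-loaded with Oregon Green BAPTA-1/AM in Krebs-HEPES pH 7.4. Antagonist was preincubated for 20 min at 28 °C in the dark. Cells were then stimulated with UTP at a concentration giving 80-90% of maximal response. Calcium fluorescence read at 520 nm (excitation 485 nm).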

In assay [2] the target is T1, P2Y purinoceptor 2 (Homo sapiens, UniProt P41231). In words: Antagonist activity at N-terminal HA epitope-tagged wild type 4 human P2Y2 receptor expressed in human 1321N1 cells assessed as inhibition of UTP-induced calcium mobilization. In kind it is functional, cell-based. Background: Calcium assays in cells follow changes in intracellular calcium, usually with a dye or a luminescent sensor.
T1 sequence (P41231 whole entry): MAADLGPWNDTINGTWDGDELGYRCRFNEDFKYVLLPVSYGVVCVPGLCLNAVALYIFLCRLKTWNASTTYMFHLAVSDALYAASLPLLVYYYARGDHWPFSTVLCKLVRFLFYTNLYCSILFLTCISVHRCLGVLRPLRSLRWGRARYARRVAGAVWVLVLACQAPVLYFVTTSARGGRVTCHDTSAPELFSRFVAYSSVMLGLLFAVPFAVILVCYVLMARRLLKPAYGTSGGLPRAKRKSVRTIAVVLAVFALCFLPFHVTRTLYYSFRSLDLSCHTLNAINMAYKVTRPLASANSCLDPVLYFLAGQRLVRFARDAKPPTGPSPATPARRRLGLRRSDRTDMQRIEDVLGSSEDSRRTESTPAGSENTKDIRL

Assay [3] addresses P2Y purinoceptor 2 (Homo sapiens, UniProt P41231, R177A/R180A). In words: Antagonist activity at N-terminal HA epitope-tagged human P2Y2 receptor R177A_R180A double mutant expressed in human 1321N1 cells assessed as inhibition of UTP-induced calcium mobilization. In kind it is functional, cell-based. The procedure, abridged: as §1
Assay [4] addresses T1, P2Y purinoceptor 2. Kind of assay: Antagonist activity at N-terminal HA epitope-tagged wild type 3 human P2Y2 receptor expressed in human 1321N1 cells assessed as inhibition of UTP-induced calcium mobilization. In kind it is functional, cell-based. An outline of the steps:
as §1

Assay [5] deals with P2Y purinoceptor 2 (Homo sapiens, UniProt P41231, Y198A). In words: Antagonist activity at N-terminal HA epitope-tagged human P2Y2 receptor Y198A mutant expressed in human 1321N1 cells assessed as inhibition of UTP-induced calcium mobilization. In kind it is functional, cell-based. An outline of the steps:
as §1

The target in assay [6] is P2Y purinoceptor 2 (Homo sapiens, UniProt P41231, Y118A). Kind of assay: Antagonist activity at N-terminal HA epitope-tagged human P2Y2 receptor Y118A mutant expressed in human 1321N1 cells assessed as inhibition of UTP-induced calcium mobilization. In kind it is functional, cell-based. The procedure, abridged:
as §1

Assay [7] deals with P2Y purinoceptor 2 (Homo sapiens, UniProt P41231, Y114A). Kind of assay: Antagonist activity at N-terminal HA epitope-tagged human P2Y2 receptor Y114A mutant expressed in human 1321N1 cells assessed as inhibition of UTP-induced calcium mobilization. The assay is classed as functional, cell-based. An outline of the steps:
as §1

Assay [8] concerns P2Y purinoceptor 2 (Homo sapiens), P41231 [UNDEFINED MUTATION]. In words: Ratio of IC50 for N-terminal HA epitope-tagged human P2Y2 receptor C278S mutant to IC50 for wild type 3 human P2Y2 receptor.
P2Y purinoceptor 2 (Homo sapiens), P41231 [UNDEFINED MUTATION], sequence (P41231 whole entry, looked up, stated change not applied): as the sequence (P41231 whole entry) above
For assay [9], the target named is T1, P2Y purinoceptor 2. Kind of assay: Agonist activity at N-terminal HA epitope-tagged human P2Y2 receptor expressed in human 1321N1 cells assessed as increase in intracellular calcium level at 100 µM.

Structures are written as SMILES. The source made the active and inactive calls. No cut-off for these calls is given here.

In general, IC50 refers to the concentration at which inhibition is half-maximal.

P2Y purinoceptor 2 (Homo sapiens, UniProt P41231, R177A/R180A), sequence (P41231 whole entry R177A/R180A): as the sequence (P41231 whole entry) above, with R177A, R180A counted along it
P2Y purinoceptor 2 (Homo sapiens, UniProt P41231, Y114A), sequence (P41231 whole entry Y114A): as the sequence (P41231 whole entry) above, with Y114A counted along it
P2Y purinoceptor 2 (Homo sapiens, UniProt P41231, C278S), sequence (P41231 whole entry C278S): as the sequence (P41231 whole entry) above, with C278S counted along it
P2Y purinoceptor 2 (Homo sapiens, UniProt P41231, Y118A), sequence (P41231 whole entry Y118A): as the sequence (P41231 whole entry) above, with Y118A counted along it
P2Y purinoceptor 2 (Homo sapiens, UniProt P41231, Y198A), sequence (P41231 whole entry Y198A): as the sequence (P41231 whole entry) above, with Y198A counted along it

Regarding `COc1ccc(Nc2cc(S(=O)(=O)O)c(N)c3c2C(=O)c2ccccc2C3=O)cc1`, the IC50 amounted to 3.44 µM in assay [1]; 21.7 µM in assay [2]; 26.5 µM in [3]; 21.9 µM in assay [4]; 21.1 µM in assay [5]; 22.4 µM in assay [6]. Further, in assay [7], the IC50 is 24.6 µM. Besides, the Ratio IC50 in assay [8] was 0.2.

Consider `C[N+](C)(C)CCOC(N)=O`, for which the outcome in assay [9] was Active.
